Measured values reported in ChEMBL document CHEMBL3414442, “Synthesis and biological evaluation of 2,4-diaminopyrimidines as selective Aurora A kinase inhibitors” (Eur J Med Chem, 2015).
Activity calls are given as the source filed them. The rule behind the calls is not given here.

Columns and labels:
HepG2 = test: Cytotoxicity against human HepG2 cells after 48 hrs by MTT assay; assay type: functional, cell-based; conditions: HepG2, 48 h
Outline: (§1)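 Cells were grown at 37 °C in 5% CO2, plated and left to attach for 4–6 h, then exposed to five concentrations (dissolved in saline) in quadruplicate wells for 48 h. MTT was added for 4 h, formazan was dissolved in DMSO, and A490 was read. IC50 was taken from a log plot of percent of control versus concentration, as the mean of three independent experiments.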

A549 = test: Cytotoxicity against human A549 cells after 48 hrs by MTT assay; assay type: functional, cell-based; conditions: A549, 48 h; outline: as §1
[1] = Cytotoxicity against human HCT8 cells after 48 hrs by MTT assay; assay type: functional, cell-based; conditions: HCT-8, 48 h; outline: as §1
HeLa [2] = test: Cytotoxicity against human HeLa cells after 48 hrs by MTT assay; assay type: functional, cell-based; outline: as §1
Aurora kinase A = target: T1, Aurora kinase A (Homo sapiens, UniProt O14965); test: Inhibition of Aurora A in human HeLa cells after 12 hrs by ELISA method; assay type: cell-based
T1 sequence (O14965 whole entry): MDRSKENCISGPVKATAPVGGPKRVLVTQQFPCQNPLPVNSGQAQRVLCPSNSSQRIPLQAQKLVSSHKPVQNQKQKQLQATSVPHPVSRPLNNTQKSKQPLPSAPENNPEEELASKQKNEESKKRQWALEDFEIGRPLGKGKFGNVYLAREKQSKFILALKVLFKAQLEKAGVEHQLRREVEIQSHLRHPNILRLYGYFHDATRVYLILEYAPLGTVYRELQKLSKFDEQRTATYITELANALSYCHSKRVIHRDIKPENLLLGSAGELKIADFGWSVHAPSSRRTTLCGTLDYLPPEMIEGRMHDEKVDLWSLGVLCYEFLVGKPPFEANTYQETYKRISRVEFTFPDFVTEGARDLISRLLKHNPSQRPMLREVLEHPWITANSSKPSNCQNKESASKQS

HeLa [3] = test: Selectivity index, ratio of IC50 for Aurora B in human HeLa cells to IC50 for Aurora A in human HeLa cells; assay type: cell-based
Aurora kinase B [4] = target: T2, Aurora kinase B (Homo sapiens, UniProt Q96GD4); test: Inhibition of Aurora B in human HeLa cells after 12 hrs by Western blot method; assay type: cell-based
T2 sequence (Q96GD4 whole entry): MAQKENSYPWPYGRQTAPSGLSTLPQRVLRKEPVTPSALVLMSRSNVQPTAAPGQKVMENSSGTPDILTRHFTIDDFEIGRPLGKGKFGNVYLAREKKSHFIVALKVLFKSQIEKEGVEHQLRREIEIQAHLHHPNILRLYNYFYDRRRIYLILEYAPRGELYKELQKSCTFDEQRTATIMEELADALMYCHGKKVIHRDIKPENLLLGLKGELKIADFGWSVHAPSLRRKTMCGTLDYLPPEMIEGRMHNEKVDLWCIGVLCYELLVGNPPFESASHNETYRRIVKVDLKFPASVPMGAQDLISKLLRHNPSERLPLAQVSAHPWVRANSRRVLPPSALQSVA
Outline: (§2)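 HeLa cells were treated for 12 h at 10, 25 or 50 nM. They were washed in PBS and lysed in Tris-HCl pH 7.5 buffer with EDTA, NaCl, PMSF and 1% SDS, then boiled for 10 min. Proteins were separated, blotted onto nitrocellulose and probed with antibodies against Aurora A or Aurora B.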

Aurora kinase B [5] = target: T2, Aurora kinase B; test: Inhibition of Aurora B in human HeLa cells after 12 hrs by ELISA method; assay type: cell-based
[6] = target: T3, Aurora kinase A (Homo sapiens) (UniProt O14965); test: Inhibition of Aurora A in human HeLa cells after 12 hrs by Western blot method; assay type: cell-based; outline: as §2
T3 sequence (whole entry): T1 sequence (O14965 whole entry)

Aurora kinase B [7] = target: T2, Aurora kinase B; test: Inhibition of Aurora B in human HeLa cells at >10 nM after 12 hrs by ELISA method; assay type: cell-based
Outline: (§3)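 HeLa cells were treated for 12 h. A sandwich ELISA used plates coated with anti-human Aurora A or B antibody and an HRP-labelled detection antibody. TMB substrate was added, the reaction was stopped with sulphuric acid, and absorbance was read at 450 nm.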

HeLa [8] = test: Induction of cell cycle arrest in human HeLa cells assessed as accumulation at S phase at 2 uM after 12 hrs by propidium iodide staining based flow cytometry (reference value: 16.6%); assay type: functional
[9] = target: T3, Aurora kinase A (Homo sapiens); test: Inhibition of Aurora A in human HeLa cells at >10 nM after 12 hrs by ELISA method; assay type: cell-based; outline: as §3
HeLa [10] = test: Induction of cell cycle arrest in human HeLa cells assessed as accumulation at G1 phase at 5 uM after 12 hrs by propidium iodide staining based flow cytometry (reference value: 73%); assay type: functional
HeLa [11] = test: Increase in cyclin B1 protein expression in human HeLa cells at 500 nM by Western blot method; assay type: functional, cell-based
Outline: (§4)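 Lysates were boiled for 10 min and centrifuged. Proteins were separated, transferred to nitrocellulose, probed for cyclin B1 with antibodies and developed.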

[12] = target: T3, Aurora kinase A (Homo sapiens); test: Inhibition of Aurora A in human HeLa cells at; assay type: cell-based
HeLa [13] = test: Induction of cell cycle arrest in human HeLa cells assessed as accumulation at S phase at 5 uM after 12 hrs by propidium iodide staining based flow cytometry (reference value: 16.6%); assay type: functional
HeLa [14] = test: Induction of cell cycle arrest in human HeLa cells assessed as accumulation at G2/M phase at 5 uM after 12 hrs by propidium iodide staining based flow cytometry (reference value: 10.2%); assay type: functional
HeLa [15] = test: Increase in cyclin B1 protein expression in human HeLa cells at 100 nM by Western blot method; assay type: functional, cell-based; outline: as §4
Aurora kinase B [16] = target: T2, Aurora kinase B; test: Inhibition of Aurora B in human HeLa cells at; assay type: cell-based
HeLa [17] = test: Induction of cell cycle arrest in human HeLa cells assessed as accumulation at G2/M phase at 2 uM after 12 hrs by propidium iodide staining based flow cytometry (reference value: 10.2%); assay type: functional
HeLa [18] = test: Induction of cell cycle arrest in human HeLa cells assessed as accumulation at G1 phase at 2 uM after 12 hrs by propidium iodide staining based flow cytometry (reference value: 73%); assay type: functional
HeLa [19] = test: Induction of cell cycle arrest in human HeLa cells assessed as accumulation at G2/M phase after 12 hrs by propidium iodide staining based flow cytometry; assay type: functional

Work on CCCNc1nc(Nc2ccc(N3CCOCC3)cc2)ncc1F yielded an IC50 (HepG2) of 20 µM, an IC50 (A549) of 8.8 µM and an IC50 [1] of 73.9 µM. The IC50 (HeLa [2]) was 7.3 µM.

Work on COc1cc(C(=O)NC2CCN(C)CC2)ccc1Nc1ncc(Cl)c(NC2CCCC2)n1 yielded an IC50 (HepG2) of 9.3 µM, an IC50 (A549) of 5.3 µM and an IC50 [1] of 4.4 µM. The IC50 (HeLa [2]) was 2.7 µM.

With Fc1cnc(Nc2ccc(N3CCOCC3)cc2)nc1NC1CCCC1 the IC50 (HepG2) was 36.5 µM, the IC50 (A549) was 17.3 µM and the IC50 [1] was 24 µM. The IC50 (HeLa [2]) was 31.4 µM.

With CN1CCC(NC(=O)c2ccc(Nc3ncc(Cl)c(NC4CCCC4)n3)cc2)CC1 the IC50 (HepG2) was 2.2 µM, the IC50 (A549) was 1.8 µM and the IC50 [1] was 4.6 µM. It also gave an IC50 (HeLa [2]) of 1.5 µM.

With Fc1cnc(Nc2ccc(N3CCOCC3)cc2)nc1NC1CC1 the IC50 (HepG2) was 33 µM, the IC50 (A549) was 8.7 µM and the IC50 [1] was 40.3 µM. For the same compound, the IC50 (HeLa [2]) was 6 µM.

For COc1cc(C(=O)NC2CCN(C)CC2)ccc1Nc1ncc(Br)c(NC2CCCC2)n1, the IC50 (HepG2) was 4.9 µM, the IC50 (A549) was 2.5 µM and the IC50 [1] was 12 µM. The IC50 (HeLa [2]) was 3.5 µM.

CCCNc1nc(Nc2ccc(N3CCN(C)CC3)cc2)ncc1F gave an IC50 (HepG2) of 35 µM, an IC50 (A549) of 5.1 µM and an IC50 [1] of 50 µM. The IC50 (HeLa [2]) was 14.2 µM.

Compound CN1CCN(c2ccc(Nc3ncc(N)c(NC4CCCC4)n3)cc2)CC1 has an IC50 (HepG2) of 18.5 µM, an IC50 (A549) of 27 µM and an IC50 [1] of 4.2 µM. For the same compound, the IC50 (HeLa [2]) was 9.7 µM.

CN1CCN(c2ccc(Nc3ncc([N+](=O)[O-])c(NC4CCCC4)n3)cc2)CC1 gave an IC50 (HepG2) of 5.2 µM, an IC50 (A549) of 4.6 µM and an IC50 [1] of 53.7 µM. For the same compound, the IC50 (HeLa [2]) was 3.8 µM.

For CN1CCN(c2ccc(Nc3ncc(F)c(NC4CCCC4)n3)cc2)CC1, the IC50 (HepG2) was 25 µM, the IC50 (A549) was 37.2 µM and the IC50 [1] was 29 µM. It also gave an IC50 (HeLa [2]) of 20 µM.

Work on COc1cc(C(=O)NC2CCN(C)CC2)ccc1Nc1ncc(F)c(NC2CCCC2)n1 yielded an IC50 (Aurora kinase A) of 0.043 µM, an IC50 (HepG2) of 4.5 µM and a Ratio IC50 (HeLa [3]) of 9. The inhibition (Aurora kinase B [4]) was “Dose-dependent effect”, the IC50 (A549) was 2.1 µM and the IC50 (Aurora kinase B [5]) was 0.395 µM. For the same compound, the IC50 [1] was 2.1 µM, the inhibition [6] was “Dose-dependent effect” and the IC50 (HeLa [2]) was 2.2 µM.

With CN1CCC(NC(=O)c2ccc(Nc3ncc(Br)c(NC4CCCC4)n3)cc2)CC1 the IC50 (Aurora kinase A) was 0.012 µM, the inhibition (Aurora kinase B [7]) was “Active” and the Activity (HeLa [8]) was 10.6%. The inhibition [9] was “Active”, the IC50 (HepG2) was 2.4 µM and the Activity (HeLa [10]) was 50.5%. The inhibition (HeLa [11]) was “Active”, the inhibition [12] was “inactive” and the Ratio IC50 (HeLa [3]) was 35. The Activity (HeLa [13]) was 6%, the inhibition (Aurora kinase B [4]) was “Dose-dependent effect” and the Activity (HeLa [14]) was 43.5%. The IC50 (A549) was 0.5 µM, the inhibition (HeLa [15]) was “Active” and the inhibition (Aurora kinase B [16]) was “inactive”. The Activity (HeLa [17]) was 33.2%, the IC50 (Aurora kinase B [5]) was 0.43 µM and the IC50 [1] was 3.6 µM. For the same compound, the inhibition [6] was “Dose-dependent effect”, the IC50 (HeLa [2]) was 0.9 µM and the Activity (HeLa [18]) was 56.2%. The Activity (HeLa [19]) was “Dose-dependent effect”.

Cc1cc(Nc2cc(N3CCN(C)CC3)nc(Sc3ccc(NC(=O)C4CC4)cc3)n2)n[nH]1 [TOZASERTIB] gave an IC50 (HepG2) of 63.4 µM, an IC50 (A549) of 19.4 µM and an IC50 [1] of 44.6 µM. It also gave an IC50 (HeLa [2]) of 27.3 µM.

For O=[N+]([O-])c1cnc(Nc2ccc(N3CCOCC3)cc2)nc1NC1CCCC1, the IC50 (HepG2) was 21.9 µM, the IC50 (A549) was 63.7 µM and the IC50 [1] was 20 µM. The IC50 (HeLa [2]) was 36.4 µM.

CN1CCC(NC(=O)c2ccc(Nc3ncc(F)c(NC4CCCC4)n3)cc2)CC1 showed an IC50 (HepG2) of 10 µM, an IC50 (A549) of 10.3 µM and an IC50 [1] of 16 µM. The IC50 (HeLa [2]) was 45.5 µM.

CN1CCC(NC(=O)c2ccc(Nc3ncc([N+](=O)[O-])c(NC4CCCC4)n3)cc2)CC1 gave an IC50 (HepG2) of 5.8 µM, an IC50 (A549) of 42.3 µM and an IC50 [1] of 15.6 µM. It also gave an IC50 (HeLa [2]) of 21.7 µM.
